In the array DNA melting data of Ke et al. (doi:10.1101/2024.01.08.574731):

Experiments:
[1] = melting temperature; fluorescence melt of hairpins on a sequencing array, two-state fit, raised by 9.35 °C to match UV melts; conditions: sodium 0.088 M
How it was run: (§1)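 Hairpins were imaged by Cy3 fluorescence on a sequenced MiSeq flow cell with annealed Cy3 and quencher oligos, in 50 mM Na-HEPES pH 8.0, 25 mM NaCl, in 2.5 °C steps up to 60 °C. Bootstrapped two-state fits of normalised signals gave melting temperature and folding enthalpy. Four replicates were combined by inverse variance, and fitted temperatures were raised by 9.35 °C to match UV melts.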

[2] = folding enthalpy; higher = less favourable; fluorescence melt of hairpins on a sequencing array, two-state fit; conditions: sodium 0.088 M
How it was run: as §1

| Sequence | Tm [1] [°C] | folding enthalpy [2] [kcal/mol] |
| --- | --- | --- |
| GCGTAGAAACGC ((((....)))) | 48 | -18.6 |
| GCGTAGCAACGC ((((....)))) | 61.4 | -9.68 |
| GCGTAGCGAAAGCACCGC (((..((....))..))) | 47.8 | -10.6 |
| GCGTAGCGAAAGCGGCGC (((..((....))..))) | 69.1 | -22.4 |
| GCGTAGCGAAAGCTAGGC ((.((((....)))).)) | 59.6 | -20.9 |
| GCGTAGCGAAAGCTCTGC ((..(((....)))..)) | 43.8 | -7.19 |
| GCGTAGCGAAAGCTGAGC ((..(((....)))..)) | 54.4 | -16 |
| GCGTAGCGAAAGCTTAGC ((..(((....)))..)) | 51.5 | -14.6 |
| GCGTAGGCACGC ((((....)))) | 60.8 | -14.1 |
| GCGTAGTCGAAAGACCGC (((..(((....)))))) | 52 | -28.9 |
| GCGTATCGAAAGATTCGC (((.(((....))).))) | 53.9 | -42.7 |
| GCGTATCGACGC ((((....)))) | 52.6 | -18.9 |
| GCGTATCTACGC ((((....)))) | 56.9 | -24.4 |
| GCGTATGCACGC ((((....)))) | 54.3 | -13.3 |
| GCGTATGGAAACATACGC (((((((....))))))) | 68.2 | -37.7 |
| GCGTATTTACGC ((((....)))) | 54.5 | -26.7 |
| GCGTCAAAACGC ((((....)))) | 51.6 | -21.2 |
| GCGTCACCGAAAGGTCGC (((..(((....)))))) | 51.2 | -25.2 |
| GCGTCACTACGC ((((....)))) | 52.8 | -25.3 |
| GCGTCAGACGC ((((...)))) | 52.3 | -22.7 |
| GCGTCAGGAAACCAACGC ((((..(....)..)))) | 40.3 | -25.1 |
| GCGTCAGGAAACTAACGC ((((.((....)).)))) | 44.7 | -28.1 |
| GCGTCATAACGC ((((....)))) | 53.3 | -23.4 |
| GCGTCATTACGC ((((....)))) | 55 | -22.9 |
| GCGTCCAACGC ((((...)))) | 53.6 | -19.9 |

| Sequence | Tm [1] [°C] | folding enthalpy [2] [kcal/mol] |
| --- | --- | --- |
| GCGTCCCAACGC ((((....)))) | 55.1 | -23.5 |
| GCGTCCCGAAAGGGCCGC (((.(((....))).))) | 64.8 | -23.7 |
| GCGTCCGAAAGGAAACGC ((((((....)))..))) | 54.4 | -34.1 |
| GCGTCCGAAAGGAAGCGC ((((((....)))..))) | 67.4 | -29.7 |
| GCGTCCGAAAGGACACGC ((((((....)))..))) | 60 | -14.6 |
| GCGTCCGAAAGGACCGC ((((((....))).))) | 66.7 | -19.6 |
| GCGTCCGAAAGGAGACGC ((((((....)))..))) | 57.6 | -31.4 |
| GCGTCCGAAAGGAGCCGC ((((((....)))..))) | 50.1 | -16.9 |
| GCGTCCGGAAACGGATGC ((.((((....)))).)) | 65.1 | -37.3 |
| GCGTCGAACGC ((((...)))) | 50.3 | -18.2 |
| GCGTCGCGAAAGCCCCGC (((..((....))..))) | 43.6 | -19.7 |
| GCGTCGCGAAAGCCTCGC (((..((....))..))) | 50.8 | -21.7 |
| GCGTCGCGAAAGCGGTGC ((..(((....)))..)) | 58.9 | -18.1 |
| GCGTCGCGAAAGCGTGGC ((..(((....)))..)) | 49.8 | -14.9 |
| GCGTCGCGAAAGCTAGGC ((.(.((....)).).)) | 36.8 | -20.9 |
| GCGTCGCGAAAGCTATGC ((.(.((....)).).)) | 45 | -20.1 |
| GCGTCGGGAAACCGACAC (.(((((....))))).) | 48.1 | -11.2 |
| GCGTCGGGAAACTGGCGC (((.(.(....).).))) | 53.2 | -37.1 |
| GCGTCGTCGAAAGACCGC (((..(((....)))))) | 50.3 | -19.3 |
| GCGTCTAGACGC ((((....)))) | 58.6 | -31 |
| GCGTCTCGAAAGAGTCGC (((.(((....))).))) | 58.1 | -38.1 |
| GCGTCTCTACGC ((((....)))) | 52.9 | -24.4 |
| GCGTCTGCACGC ((((....)))) | 52.5 | -17.6 |
| GCGTCTGGAAACAGGTGC ((..(((....)))..)) | 41.8 | -28.3 |
| GCGTCTTACGC ((((...)))) | 62.5 | -21.1 |

| Sequence | Tm [1] [°C] | folding enthalpy [2] [kcal/mol] |
| --- | --- | --- |
| GCGTCTTGACGC ((((....)))) | 69.1 | -34.4 |
| GCGTGAACACGC ((((....)))) | 68 | -20.9 |
| GCGTGACGAAAGTCCCGC (((.(((....))).))) | 59.8 | -21.9 |
| GCGTGACGAAAGTCCGC (((.(((....)))))) | 65 | -32.2 |
| GCGTGAGAACGC ((((....)))) | 64.2 | -18.9 |
| GCGTGAGCACGC ((((....)))) | 62.6 | -12.7 |
| GCGTGATAACGC ((((....)))) | 69.3 | -26.9 |
| GCGTGATCACGC ((((....)))) | 59.1 | -35.6 |
| GCGTGATTACGC ((((....)))) | 52.5 | -22.2 |
| GCGTGCCACGC ((((...)))) | 57.9 | -21.3 |
| GCGTGCCCGAAAGGGCGC (((..(((....)))))) | 55.5 | -7.85 |
| GCGTGCCGAAAGGCCCGC (((.(((....))).))) | 68.9 | -21.6 |
| GCGTGCCGACGC ((((....)))) | 60.1 | -19.3 |
| GCGTGCGAAAGCAAACGC ((((((....)))..))) | 60.2 | -29.6 |
| GCGTGCGAAAGCATCGC ((((((....))).))) | 67.2 | -30.9 |
| GCGTGGAGACGC ((((....)))) | 55.6 | -18.2 |
| GCGTGGCGAAAGCAGCGC (((..((....))..))) | 67.9 | -33.8 |
| GCGTGGCGAAAGCCCAGC ((..(((....)))..)) | 56.2 | -18.3 |
| GCGTGGCGAAAGCCGAGC ((..(((....)))..)) | 66.4 | -25.8 |
| GCGTGGCGAAAGCCGTGC ((..(((....)))..)) | 57.4 | -19.2 |
| GCGTGGCGAAAGCGATGC ((.(.((....)).).)) | 55.7 | -25.3 |
| GCGTGGGCGAAAGCCCGC (((..(((....)))))) | 57.7 | -9.77 |
| GCGTGGGGAAACCCACAC (.(((((....))))).) | 46.9 | -11.6 |
| GCGTGGGGAAACCCGTGC ((..(((....)))..)) | 46.2 | -26.1 |
| GCGTGGGGAAACCTACGC ((((.((....)).)))) | 58.7 | -41.3 |

| Sequence | Tm [1] [°C] | folding enthalpy [2] [kcal/mol] |
| --- | --- | --- |
| GCGTGGGGAAACTCACGC (((((.(....).))))) | 61.4 | -42.9 |
| GCGTGGGTACGC ((((....)))) | 53.9 | -23.9 |
| GCGTGTACACGC ((((....)))) | 67.6 | -28.5 |
| GCGTGTCACGC ((((...)))) | 57.7 | -31.1 |
| GCGTGTGACGC ((((...)))) | 53.4 | -23.8 |
| GCGTGTGGAAACATGCGC (((..((....))..))) | 60.9 | -35.2 |
| GCGTGTGTACGC ((((....)))) | 53.3 | -25.7 |
| GCGTGTTCGAAAGAACGC (((..(((....)))))) | 50.5 | -14.7 |
| GCGTTACGAAAGTACCGC (((.(((....))).))) | 53.7 | -31.3 |
| GCGTTACGAAAGTACGC (((.(((....)))))) | 61.1 | -32.2 |
| GCGTTACGAAAGTAGCGC (((.(((....))).))) | 64.4 | -39.7 |
| GCGTTACGAAAGTATCGC (((.(((....))).))) | 55.2 | -47.6 |
| GCGTTATACGC ((((...)))) | 61.3 | -20.4 |
| GCGTTATCACGC ((((....)))) | 50.6 | -22.5 |
| GCGTTATGACGC ((((....)))) | 56.2 | -25 |
| GCGTTCAACGC ((((...)))) | 56.8 | -23.1 |
| GCGTTCATACGC ((((....)))) | 54.7 | -21.7 |
| GCGTTCCTACGC ((((....)))) | 57.9 | -25.2 |
| GCGTTCGAAAGAAACGC ((((((....))).))) | 56.1 | -35.3 |
| GCGTTCGAAAGAAATCGC ((((((....)))..))) | 35.2 | -25 |
| GCGTTCGAAAGAACACGC ((((((....)))..))) | 50.5 | -22.1 |
| GCGTTCGAAAGAATCCGC ((((((....)))..))) | 35.3 | -22 |
